Screens deposited in PubChem by Sanford-Burnham Center for Chemical Genomics.
CCR6 antagonist = CCR6 (human) receptor antagonism; CHO-K1 CCR6 PathHunter beta-arrestin, luminescence, CCL20-stimulated; hit rate 0.49% among 340,000; inhibition, % at 20 µM; AID 493098;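 active = compounds whose inhibition of the agonist-driven luminescence signal at 20 µM reaches about 50%, limit read from the data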;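 note: cells stimulated with CCL20 at 14 nM final; plate controls were DMSO with CCL20 for no effect and DMSO without agonist for full effect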
Target sequence (P51684 whole entry, looked up): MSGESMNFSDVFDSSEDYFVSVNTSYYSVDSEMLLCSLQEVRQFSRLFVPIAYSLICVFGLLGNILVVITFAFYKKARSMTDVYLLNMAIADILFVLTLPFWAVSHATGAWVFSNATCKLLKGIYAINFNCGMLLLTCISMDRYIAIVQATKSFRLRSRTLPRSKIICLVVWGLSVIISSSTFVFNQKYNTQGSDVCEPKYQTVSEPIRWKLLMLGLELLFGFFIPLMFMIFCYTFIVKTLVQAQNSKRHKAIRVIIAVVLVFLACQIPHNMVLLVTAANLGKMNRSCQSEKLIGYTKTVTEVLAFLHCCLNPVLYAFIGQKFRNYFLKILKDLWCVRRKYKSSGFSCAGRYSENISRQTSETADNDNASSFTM
APJ antag = antagonists of human APJ apelin receptor; CHO-K1 APJ beta-arrestin complementation, luminescence; inhibition, % at 20 µM; hit rate 0.32% among 330,000; AID 2521;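 active = inhibition above about 40% at 20 µM, limit read from the data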;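 note: cells challenged with 10 nM apelin-13 agonist together with compound; plate controls were apelin-13 plus DMSO wells for no effect and DMSO wells lacking apelin-13 for full effect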
CXCR6 block = blocks human CXCR6 beta-arrestin recruitment | O00574 | CHO-K1 PathHunter CXCR6 beta-arrestin, luminescence | inhibition, % at 20 µM | hit rate 0.36% among 360,000 | AID 602244; in the data active = inhibition above about 34%, passing the limit was not always enough;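 note: antagonist mode with CXCL16 agonist at 10 nM final; 0% = 10 nM CXCL16 with DMSO and 100% = unstimulated wells without agonist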
Target sequence (O00574 whole entry, looked up): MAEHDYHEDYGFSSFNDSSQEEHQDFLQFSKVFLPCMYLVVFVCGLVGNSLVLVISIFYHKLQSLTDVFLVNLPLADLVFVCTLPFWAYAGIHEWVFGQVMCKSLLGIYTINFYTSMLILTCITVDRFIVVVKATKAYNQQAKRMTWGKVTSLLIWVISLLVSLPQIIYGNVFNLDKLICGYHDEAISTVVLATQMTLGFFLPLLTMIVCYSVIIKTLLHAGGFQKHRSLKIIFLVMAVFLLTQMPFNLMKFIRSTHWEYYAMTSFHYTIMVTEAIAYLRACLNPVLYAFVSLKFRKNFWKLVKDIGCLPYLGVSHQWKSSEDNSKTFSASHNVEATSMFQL
EBI2 antag = blocks human EBI2 receptor beta-arrestin signaling; P32249; EBI2 beta-arrestin recruitment, luminescence, 7a,25-OHC stimulated; inhibition, % at 5 µM; hit rate 0.81% among 360,000; AID 651636; in the data active = inhibition above about 38%;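 note: enzyme fragment complementation signal reports receptor beta-arrestin coupling in cells; 0% = agonist plus DMSO wells and 100% = wells without agonist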
APJ ag = activates the human apelin receptor APJ. CHO-K1 APJ PathHunter beta-arrestin, luminescence; 0% DMSO wells, 100% apelin. activation, % at 20 µM. hit rate 0.11% among 330,000. AID 2520;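 active = activation more than six SD over the plate average, tested at 20 µM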;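 note: 0% = DMSO alone and 100% = apelin-13 at 10 nM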
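assay system = CHO-K1 APJ beta-arrestin complementation cell line | input = cell density 1000 per well | dosing = compound 20 µM once, DMSO 1% | timing = compound 90 min 25 °C, reagent 1 h | measured by = luminescence from split beta-galactosidase complementation, Galacton Star/Emerald II substrate | read-out basis = APJ agonist activity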
Numbers without * were called inactive; nt = no result given. Only some compounds are listed: those with a hit (about 1.5% of all), similar ones and a draw of the others.

SMILES	CCR6 antagonist	APJ antag	CXCR6 block	EBI2 antag	APJ ag
O=C(NCC(O)c1nc2ccccc2[nH]1)c1cc([N+](=O)[O-])ccc1F (stereo not given)	nt	nt	-4.1	-9.0	nt
CC1(C)CC(=O)C(C=Nc2ccc(O)c(N=CC3=C(O)CC(C)(C)CC3=O)c2)=C(O)C1	-13.8	-11.4	22.5	-3.4	0.0
O=C(OC1CC2CC1[C@H]1CCCCN1C2=O)N1CCCCC1 (stereo not given in full)	nt	nt	-1.5	-2.6	nt
COc1ccc(OCC(=O)N/N=C/c2cccc3cccnc23)cc1	8.3	-18.1	3.4	1.9	2.1
C=C(C)[C@@H]1C2=CC(C(=O)OC)=C(C[C@H](C(=C)C)[C@H]3O[C@H]3C3=C[C@H]1OC3=O)O2	nt	nt	10.4	28.9	nt
CCC1=NN(C(=O)c2ccc(Cl)cc2)C(O)(c2ccc(C)cc2)C1 (stereo not given)	64.3*	28.8	34.4	-4.3	0.8
CCOC(=O)C1CCCN(C(=O)COc2ccc(C(=O)c3ccccc3)cc2)C1 (stereo not given)	11.8	-11.4	1.9	-6.6	-0.3
Oc1c(Br)cc(Br)c2cccnc12	56.5*	nt	31.0	14.1	nt
COc1ccc(N2CSC3=C(C#N)C(c4cc(OC)c(OC)cc4OC)CC(=O)N3C2)c(OC)c1 (stereo not given)	-10.2	-15.6	-8.2	-7.1	24.8*
C=CC(=O)N1C/C(=C/c2ccc(F)cc2)C(=O)/C(=C\c2ccc(F)cc2)C1	83.9*	nt	72.3*	52.9*	nt
O=C1C(Cl)=C(N2CCCCC2)C(=O)C(Cl)=C1c1cnc(N2CCCCC2)s1	69.7*	-16.0	14.2	-16.2	6.9
CCCCOC(=O)CSc1nc(N)c(C#N)c(-c2ccc(OCC)cc2)c1C#N	8.5	3.2	7.8	21.2	-0.5
Cc1noc(C)c1-c1ccc(C(=O)Nc2ccccc2)c2occc12	nt	nt	1.8	5.0	nt
Cc1ccc(C2=NOC(=O)/C2=C\C=C\c2ccccc2)cc1	25.0	nt	48.4*	35.7	nt
COc1cccc(NC(=O)c2ccc(OC(F)(F)F)cc2)c1	16.8	-12.3	-2.4	43.9*	1.7
Cn1c(=O)c(=O)n(C)c2cc(S(=O)(=O)NCCOc3ccccc3Cl)ccc21	11.4	40.2*	4.0	5.7	-4.4
COc1ccc(CC(N)c2csc(NC(=O)C(c3ccccc3)c3ccccc3)n2)cc1 (stereo not given)	nt	nt	-16.9	-3.9	nt
N#Cc1ccc(Nc2nc(-c3ccc(O)cc3O)cs2)cc1C(F)(F)F	3.8	2.7	-22.7	56.4*	6.1
CCOC(=O)c1ccc(N2C(=O)C=CC2=O)cc1	113.2*	14.4	101.0*	3.5	0.4
O=C(N/N=C/c1ccc(-c2ccccc2[N+](=O)[O-])o1)c1cncc(Br)c1	22.6	-22.4	6.2	-0.9	3.7
O=C(O)c1cc(O)c2c(c1)[C@H]([C@H]1c3cc(C(=O)O)cc(O)c3C(=O)c3c(O[C@@H]4O[C@H](CO)[C@@H](O)[C@H](O)[C@H]4O)cccc31)c1cccc(OC3O[C@H](CO)[C@@H](O)[C@H](O)[C@H]3O)c1C2=O (stereo not given in full)	88.3*	10.8	3.3	-10.6	11.6
CC1(C)CCCC2(C)C1CCC1(C)OC(=O)CCC12 (stereo not given)	nt	nt	-8.0	3.2	nt
Cc1nc2ccc(C(=O)N3c4ccccc4N=C(c4ccc5c(c4)OCO5)C3C(=O)NCc3ccccc3)cc2[nH]1 (stereo not given)	nt	nt	nt	2.5	nt
COc1cccc(/C=C2\C(=O)N(c3cccc(C)c3)C(=O)c3ccccc32)c1	14.4	9.2	-9.6	16.7	-0.3
CC(=NNc1ccc2ccccc2n1)c1ccccc1O	nt	nt	56.4*	15.5	nt
SMILES	CCR6 antagonist	APJ antag	CXCR6 block	EBI2 antag	APJ ag
O=C(/C=C/c1cccc(Cl)c1)c1nc2ccccc2[nH]1	31.9	7.7	8.9	55.9*	0.0
COC(=O)CSc1nc(N)c2c3c(sc2n1)C(c1ccccc1)SC(c1ccccc1)C3 (stereo not given)	6.8	-32.1	6.3	55.4*	5.3
O=C(Nc1ccc2ccccc2c1)C(c1ccccc1)n1c(=O)c(-c2cc3ccccc3[nH]2)nc2ccccc21 (stereo not given)	nt	nt	nt	-3.4	nt
CCCn1c(=O)c(C(=O)Nc2cccc(C)n2)c(O)c2ccccc21	-5.9	-11.0	3.0	-3.5	0.2
CC[n+]1c(/C=C/c2ccc(N(C)C)cc2)ccc2ccccc21	54.7*	nt	38.8	8.1	nt
O=C1C=C(c2cc3ccccc3o2)C[C@@H](c2ccc(F)cc2)C1	25.6	12.1	-7.2	25.5	-3.4
CC(C)(C=O)C1=CC(=O)c2ccccc2C1=O	103.3*	nt	99.9*	-2.0	nt
NC(c1ccccc1)c1csc(Nc2ccc(C(=O)c3ccccc3)cc2)n1 (stereo not given)	nt	nt	-7.4	-8.0	nt
CCOc1cc(/C=N/NC(N)=S)cc(Br)c1OCc1ccccc1C	16.2	2.9	5.4	46.8*	-7.3
Cc1cc(F)ccc1C(O)c1ncc(-c2ccccc2Cl)[nH]1 (stereo not given)	nt	nt	-15.7	5.7	nt
Cc1[nH]n(-c2ccccc2)c(=O)c1N=Nc1c(O)cc(S(=O)(=O)N(C)C)c2ccccc12	68.1*	30.2	23.9	-38.2	-9.6
CC1=NN(c2ccc(Cl)cc2)C(=O)/C1=C\c1cccn1-c1ccc(S(N)(=O)=O)cc1	32.4	35.9	4.8	59.7*	-2.4
C1CCN(CC2CCCCN2)CC1 (stereo not given)	9.6	nt	-3.5	5.7	nt
CCc1nc2c(OCC(=O)c3ccc(Cl)cc3Cl)cccn2c1N(C)C(=O)c1cccs1	nt	nt	6.5	10.8	nt
CCOC(=O)/C(=C\c1ccc(OC(F)F)cc1)C1=Nn2c(nnc2-c2ccc(Cl)cc2)SC1	22.5	nt	18.4	54.3*	nt
Oc1c(I)cc(Cl)c2cccnc12	55.0*	17.1	35.7*	14.5	-4.1
CCN1C(=O)/C(=C/C=C2\C=CN(CC)c3ccccc32)SC1=S	53.1*	nt	33.8	15.8	nt
NS(=O)(=O)c1ccc(N=C2C(=O)Nc3ccccc32)cc1	-7.7	18.0	1.2	7.7	-2.9
CNC(=S)N1N=C(c2ccc(C)cc2)CC1c1ccc(N(C)C)cc1 (stereo not given)	13.4	-1.6	2.1	86.7*	-1.3
CC1=NNC(=O)/C1=C\c1cn(-c2ccccc2)nc1-c1ccc(Cl)cc1	-11.2	-27.4	-4.0	90.9*	38.0*
CCCN1C(=O)/C(=C\C=C2\N(CC)c3ccccc3C2(C)C)SC1=S	45.7	nt	18.7	26.9	nt
Cc1cccc(CN2CCN(C3CN(Cc4cn(Cc5ccccc5C(F)(F)F)nn4)S(=O)(=O)C3)CC2)c1 (stereo not given)	nt	nt	-5.6	2.4	nt
CCOc1ccc(-c2nc(N)ncc2Oc2ccccc2Br)c(O)c1	7.9	-2.8	4.4	29.2	-5.0
C[C@H](O)CNC(=O)c1[nH]cnc1C(=O)Nc1cccc(Cl)c1	nt	nt	-11.4	-12.0	nt
COc1cc(/C=N/Nc2nc(C)nc3c2cnn3-c2ccccc2)ccc1O	-1.6	nt	2.6	55.7*	nt
SMILES	CCR6 antagonist	APJ antag	CXCR6 block	EBI2 antag	APJ ag
CC1(C(=O)Nc2ccc(Cl)cc2)Cc2c(-c3ccc(C(N)=O)cc3)ccnc2O1 (stereo not given)	nt	nt	-7.3	13.5	nt
COc1cc(-c2cnc3c(NC(C)=O)cc(-c4ccccc4CN(C)C)cn23)cc(OC)c1OC	nt	nt	5.1	3.7	nt
Cc1noc(C)c1S(=O)(=O)NC(=O)C1(C)CCN1C(=O)CC(c1ccccc1)c1ccccc1 (stereo not given)	nt	nt	-5.2	-1.3	nt
C=CCN1C(=O)/C(=C/c2ccc(OC(C)=O)c(OCC)c2[N+](=O)[O-])SC1=S	53.8*	nt	41.5*	-18.0	nt
CCOC(=O)c1cnc(-n2nc(C)cc2C)nc1NC(C)c1ccccc1 (stereo not given)	41.2	24.8	29.2	51.1*	-6.1
CN(Cc1cccc(F)c1)C(=O)c1cccc(S(=O)(=O)N2CCN(Cc3ccccc3)CC2)c1	1.4	0.7	-14.8	5.2	-3.3
